Assay outcomes: PubChem BioAssay, The Scripps Research Institute Molecular Screening Center
In the library only some 1.8% were active in any assay of this set; here they are far more common.
M5 ag – agonists of human muscarinic M5 receptor (CHRM5). P08912. CHO-K1 hM5 cells, Fluo-8 calcium fluorescence; 0% DMSO wells, 100% maximal acetylcholine response. activation, % at 3 µM. 0.19% of 360,000 active. AID 624037;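 active = activation above the run's mean over test compounds plus 3 SD, cut at about 23% in these data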;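 also: signal is peak over basal fluorescence ratio across the kinetic read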
CHRM4 PAM – positive allosteric modulators of human muscarinic M4 receptor. P08173. CHO-K1 hM4/Gqi5, Fluo-8 calcium fluorescence, ACh EC20; 0% = ACh EC20, 100% = maximal ACh. activation, % at 3 µM. 0.4% of 360,000 active;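 active = activation above its plate's cutoff, the mean activation of sample wells plus 3 SD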
Target sequence (P08173 whole entry, looked up): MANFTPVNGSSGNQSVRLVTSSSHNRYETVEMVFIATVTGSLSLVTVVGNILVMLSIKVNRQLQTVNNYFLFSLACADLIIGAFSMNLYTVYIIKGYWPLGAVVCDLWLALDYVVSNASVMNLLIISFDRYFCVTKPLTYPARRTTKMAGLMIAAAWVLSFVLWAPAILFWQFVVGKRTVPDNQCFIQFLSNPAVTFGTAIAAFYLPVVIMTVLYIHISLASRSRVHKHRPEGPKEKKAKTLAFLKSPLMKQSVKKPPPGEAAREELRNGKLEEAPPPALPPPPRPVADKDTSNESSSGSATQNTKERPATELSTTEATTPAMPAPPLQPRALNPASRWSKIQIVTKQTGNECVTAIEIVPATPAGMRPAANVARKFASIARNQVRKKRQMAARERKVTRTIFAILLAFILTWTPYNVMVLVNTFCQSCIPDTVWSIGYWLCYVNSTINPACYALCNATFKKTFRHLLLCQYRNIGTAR
CHRM4 antagonist – CHRM4 antagonism in calcium assay; CHO-hM4 cells, ACh EC80, Fluo-8 calcium fluorescence; inhibition, % at 3 µM; 0.73% of 360,000 active; AID 624125;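 active = inhibition above its plate's cutoff, the mean inhibition of sample wells plus 3 SD, cut at about 27% in these data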;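 also: 0% = acetylcholine EC80 with DMSO and 100% = DMSO without agonist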
CHRM5 PAM – CHRM5 positive allosteric modulation | P08912 | CHO-K1 hM5, Fluo-8 calcium, ACh EC20 PAM; 0% = ACh EC20, 100% = ACh EC100 | activation, % at 3 µM | 0.3% of 360,000 active;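 active = activation above the run cutoff, the mean activation of all test compounds plus 3 SD, cut at about 18% in these data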
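Assay system: CHO-K1 hM5 cells / Incubation: Fluo-8 loading 80 min at 37 °C plus 30 min room temperature / Technique: Fluo-8 calcium dye fluorescence, kinetic read / Repeats: single replicate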
CHRM5 antagonist – blocks acetylcholine activation of human M5 receptor; 0.59% of 360,000 active; P08912; CHO-hM5 cells, Fluo-8 calcium fluorescence, ACh EC80; inhibition, % at 3 µM;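 active = inhibition above a per-plate cutoff, the mean of that plate's test compounds plus 3 SD, cut at about 27% in these data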;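 also: 0% = acetylcholine EC80 with DMSO and 100% = DMSO without agonist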
CHRM4 agonist – agonists of human muscarinic M4 receptor (CHRM4) | P08173 | CHO-K1 hM4/Gqi5, Fluo-8 calcium fluorescence; vehicle 0%, full acetylcholine response 100% | activation, % at 3 µM | 0.14% of 360,000 active;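 active = activation above the run mean over all test wells plus 3 SD, cut at about 32% in these data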;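 also: peak over basal fluorescence ratio per well then scaled between controls; 0% = DMSO wells and 100% = acetylcholine at EC100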
* marks the source's active call; other numbers are inactive results.

SMILES	M5 ag	CHRM4 PAM	CHRM4 antagonist	CHRM5 PAM	CHRM5 antagonist	CHRM4 agonist
C=CCC1(Nc2ccccc2)CC(C)N(C)CC1C (stereo not drawn)	-20.8	-51.0	49.2*	-35.1	51.7*	0.6
COc1cc(C2c3cc4c(cc3CC3COC(=O)C32)OCO4)cc(OC)c1OC (stereo not drawn)	-0.7	3.2	-8.8	5.7	1.0	0.8
COC(=O)C1=C(c2ccc(F)cc2OCc2ccccc2)C[C@@H]2CC[C@H]1N2C(=O)N1CCC(C)CC1	-8.7	-16.4	38.0*	-34.8	15.0	0.9
O=C1NCN(c2ccccc2)C12CCN(C(c1cccc3ccccc13)c1nnnn1-c1ccc3c(c1)OCCO3)CC2 (stereo not drawn)	0.8	1.8	-4.3	0.9	1.7	1.4
CN(C)P(=NC(=S)c1cccn1C)(N(C)C)N(C)C	-7.4	-15.2	20.0	-26.0	27.3*	1.5
Cn1cc(C(=O)c2ccccc2)c2ccccc21	30.8*	2.3	-3.2	-11.2	-2.8	0.0
COc1cc(C(=O)OC2C[C@H]3CC[C@@H](C2)N3C)ccc1O (stereo partly drawn)	-7.5	-3.8	3.5	-0.4	1.2	-0.4
OC(c1ccccc1)(c1ccc(Cl)cc1)C1CN2CCC1CC2 (stereo not drawn)	-17.9	-55.4	44.3*	-32.5	59.9*	8.6
CN1CN(c2ccccc2)C2(CCN(CCCSc3ccccc3NC(=O)/C=C/c3ccccc3)CC2)C1=O	67.8*	-13.0	58.8*	-46.4	36.9*	109.9*
C=CCOC(=O)N1Cc2ccccc2-n2nncc2C1	2.5	2.7	-5.3	-3.1	7.8	0.3
C#CCN(C)[C@H](C)Cc1ccccc1	-0.1	-4.1	-6.6	-3.8	-0.7	0.5
O=C(c1ccc(Cl)cc1)C1CCCN(Cc2ccc3ncccc3c2)C1 (stereo not drawn)	-12.0	-22.0	27.9*	-30.5	13.6	8.2
N#Cc1ccccc1Cn1cc(C(=O)c2cccs2)c2ccccc21	-2.6	-4.7	-13.0	-16.8	6.3	0.3
Cc1cc(N(CCCl)CCCl)ccc1/C=N/N=C(\N)c1cnccn1	-5.2	-9.4	-10.3	-6.9	7.6	3.8
CC(C)C(=O)c1cn(Cc2ccc(C#N)cc2)c2ccccc12	-6.0	4.4	-6.1	4.3	-0.8	2.2
Cc1ccccc1-[n+]1c(-c2ccccc2)cc(-c2ccccc2)cc1-c1ccccc1	-9.4	-15.2	78.3*	-40.1	41.5*	8.0
CN1C(=O)C(Cc2cccc3ccccc23)C(=O)N(C)C1=O	-1.7	-0.1	7.5	-2.7	-2.1	0.5
O=c1[nH]c2ccccc2n1C1CCN(C(c2ccccc2)c2nnnn2-c2ccc3c(c2)OCCO3)CC1 (stereo not drawn)	1.5	-5.9	34.0*	-15.3	15.1	21.1
O=C(Cc1ccccc1)N1CCN(Cc2ccc(Cl)cc2)CC1	1.4	7.7	-8.4	22.3*	-27.4	2.2
C=CCN=C(SCC(=O)c1ccc(Cl)cc1)c1c(O)n(C)c(=O)n(C)c1=O	-4.2	12.1	21.5	-4.8	13.6	11.7
COc1ccc(OCC#CCN2CCC(C)CC2)cc1	-9.8	-10.3	7.5	-7.0	12.6	-0.4
COc1cc(/C=C/[N+](=O)[O-])ccc1O	10.2	3.3	15.9	10.7	-7.9	1.5
COP(=O)(OC)C1(O)C(=O)Nc2ccc(Br)cc21 (stereo not drawn)	-1.3	23.5*	-7.5	1.1	-1.4	3.8
COC(=O)C1=C(c2ccc3ccccc3c2)C[C@@H]2CC[C@H]1N2C	-12.5	1.6	1.9	-4.7	5.9	2.2
O=C(Nc1cccc(Cl)c1)OC1CN2CCC1CC2 (stereo not drawn)	8.8	-36.4	8.3	-26.7	29.1*	15.0
COc1ccc(-n2nnnc2C(c2cccs2)N2CCC(n3c(=O)[nH]c4ccccc43)CC2)cc1 (stereo not drawn)	4.1	-9.1	36.4*	-21.2	7.0	17.5
COc1ccc(NC2Oc3cc4c(cc3C(c3cc(OC)c(OC)c(OC)c3)C2C)OCO4)cc1 (stereo not drawn)	3.3	12.7	-14.8	19.1*	-11.2	0.7
